Experimental data collected from several papers.
Matrix: Caco-2

The Papp of `CC(C)(/C=C(\C#N)C(=O)N1CCC[C@@H](n2nc(-c3ccc(Oc4ccccc4)cc3F)c3c(N)ncnc32)C1)N1CCN(C2COC2)CC1` is reported as 1.7 ×10⁻⁶ cm/s (1 µM).
For `Cn1c(S)nc2c1c(=O)n(Cc1ccccc1)c(=O)n2C`, the Papp B→A was 30.5 ×10⁻⁶ cm/s (10 µM, 2 h).
The Papp B→A of `CC[C@H](C)C(=O)N1CCC(NC(=O)Nc2ccc(OC(F)(F)F)c(F)c2)CC1` is reported as 16.4 ×10⁻⁶ cm/s (10 µM, 1 h, pH 7.4).
`CC1=C2C(=O)O[C@@H](c3ccoc3)[C@]2(C)CCC1` has a Papp of > 10 ×10⁻⁶ cm/s (1 mg/mL, 4 h, pH 7.4).
`CO[C@@H](C[C@H]1C(C)=CC[C@@H]2[C@]3(C)C[C@H](O[C@@H]4O[C@@H](C)[C@H](OC(=O)c5cccc(O)c5)[C@@H](O[C@@H]5O[C@H](CO)[C@@H](O)[C@H](O)[C@H]5NC(C)=O)[C@H]4O)[C@@H](O)C(C)(C)[C@H]3CC[C@]21C)[C@H](N)C(=O)O.O=C(O)C(F)(F)F` has a Papp B→A of 0.05 ×10⁻⁶ cm/s (5 µM, 1 h).
With `CC(C)NCC(O)COc1cccc2ccccc12` (centres unmarked) the Papp B→A was 59.3 ×10⁻⁶ cm/s.
`O=c1c(O)c(-c2ccc(O)cc2)oc2cc(O)cc(O)c12` has a Papp of 1.17 ×10⁻⁶ cm/s (1 mg/mL, pH 7.4).
With `CN(C)C(=O)c1cc2cnc(Nc3ccc(N4CCNCC4)cn3)nc2n1C1CCCC1` the Papp was 1.83 ×10⁻⁶ cm/s.
`Nc1nc2c(ncn2COCCO)c(=O)[nH]1` gave a Papp B→A of 0.756 ×10⁻⁶ cm/s (10 µM, 2 h, pH 7.4).
The Papp B→A of `Cc1ncsc1-c1ccc(CNC(=O)[C@@H]2C[C@@H](O)CN2C(=O)[C@@H](NC(=O)C2(F)CC2)C(C)(C)C)c(OCCOc2ccc(CN3CCN(c4cc(-c5ccccc5O)nnc4N)CC3)cc2)c1` is reported as 3.8 ×10⁻⁶ cm/s (2 h, pH 7.2).
With `O=c1c(O)c(-c2ccc(O)c(O)c2)oc2cc(O)cc(O)c12` the Papp was 1.7 ×10⁻⁶ cm/s (1 mg/mL, pH 7.4).
For `CC(C)NCC(O)COc1cccc2ccccc12` (centres unmarked), the Papp was 20 ×10⁻⁶ cm/s.
`CNCc1cc(-c2ccccc2F)n(S(=O)(=O)c2cccnc2)c1` has a Papp of 17.8 ×10⁻⁶ cm/s.
`CC(C)c1cccc2c(-c3ccccc3)cc(-c3ccc(-c4ccc(C(=O)O)cc4)[nH]3)nc12` has a Papp B→A of 1.11 ×10⁻⁶ cm/s.
`COCCc1ccc(OCC(O)CNC(C)C)cc1` (centres unmarked) has a Papp of 15 ×10⁻⁶ cm/s.
The Papp B→A of `Nc1cc(N2CCCCC2)nc(N)[n+]1[O-]` is reported as 7.19 ×10⁻⁶ cm/s (10 µM, 2 h, pH 7.4).
For `CC(C)NCC(O)COc1cccc2ccccc12` (centres unmarked), the Papp B→A was 9.99 ×10⁻⁶ cm/s (10 µM, 2 h, pH 7.4).
